Source: the array DNA melting data of Ke et al. (doi:10.1101/2024.01.08.574731)

How the values were obtained:
[1] = folding enthalpy; higher = less favourable; fluorescence melt of hairpins on a sequencing array, two-state fit; conditions: sodium 0.088 M
Outline: (§1)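 Melting temperature and folding enthalpy were derived from bootstrapped two-state fits. The fitted temperatures were raised by 9.35 °C to agree with UV melts, and four replicates were combined by inverse variance. The underlying data were Cy3 fluorescence images of library hairpins, with annealed Cy3 and quencher oligos, on a sequenced MiSeq flow cell in 50 mM Na-HEPES pH 8.0, 25 mM NaCl, taken in 2.5 °C steps up to 60 °C, normalised to pre-quench Cy3 and to control constructs.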

[2] = melting temperature; fluorescence melt of hairpins on a sequencing array, two-state fit, raised by 9.35 °C to match UV melts; conditions: sodium 0.088 M
Outline: as §1

Row | Sequence | folding enthalpy [1] | Tm [2]
1 | GGTAATGAAAATTACC ((((((....)))))) | -32.4 kcal/mol | 48.4 °C
2 | GGTAATGCGAAAGCAACC (((..(((....)))))) | -11.2 kcal/mol | 31.6 °C
3 | GGTACACCGAAAGGTACC (((..(((....)))))) | -20.5 kcal/mol | 41.1 °C
4 | GGTACACGAAAGTGACC (((.(((....)))))) | -18.4 kcal/mol | 46.4 °C
5 | GGTACAGGAAACTGTATC (.(((((....))))).) | -28.6 kcal/mol | 43.4 °C
6 | GGTACCGAAAGGTGCACC ((((((....)))..))) | -13.9 kcal/mol | 40.3 °C
7 | GGTACCGAAAGGTGTACC ((((((....)))..))) | -22.5 kcal/mol | 46.6 °C
8 | GGTACCGAAAGGTTGACC ((((((....)))..))) | -16.9 kcal/mol | 36 °C
9 | GGTACGGCGAAAGCCACC (((..(((....)))))) | -10.6 kcal/mol | 38.1 °C
10 | GGTACTCGAAAGAGACC (((.(((....)))))) | -23.6 kcal/mol | 43.1 °C
11 | GGTACTGGAAACAATACC ((((.((....)).)))) | -12 kcal/mol | 26.7 °C
12 | GGTACTGGAAACAGTGCC ((.((((....)))).)) | -41.8 kcal/mol | 54.9 °C
13 | GGTAGCCGAAAGGCCACC (((.(((....))).))) | -19.5 kcal/mol | 52.2 °C
14 | GGTAGCGAAAGCTTTACC ((((((....)))..))) | -15.7 kcal/mol | 34.4 °C
15 | GGTAGGTCGAAAGACACC (((..(((....)))))) | -16.5 kcal/mol | 35.3 °C
16 | GGTAGTCGAAAGACGACC (((.(((....))).))) | -44.9 kcal/mol | 54.2 °C
17 | GGTAGTGGAAACACTATC (.(((((....))))).) | -23.4 kcal/mol | 43.5 °C
18 | GGTAGTGGAAACGCTACC (((((.(....).))))) | -34.9 kcal/mol | 51.7 °C
19 | GGTATACGAAAGTACACC (((.(((....))).))) | -28.7 kcal/mol | 40 °C
20 | GGTATAGCGAAAGCTACC (((..(((....)))))) | -15.4 kcal/mol | 39.6 °C
21 | GGTATAGGAAACTGTACC ((((.((....)).)))) | -31.3 kcal/mol | 43 °C
22 | GGTATCGAAAGATATACC ((((((....)))..))) | -19.7 kcal/mol | 34 °C
23 | GGTATCGAAAGATTAACC ((((((....)))..))) | -17 kcal/mol | 30.3 °C

Row | Sequence | folding enthalpy [1] | Tm [2]
24 | GGTATCGAAAGATTTACC ((((((....)))..))) | -27.8 kcal/mol | 28.5 °C
25 | GGTATCGGAAACGGTATC (.((.((....)).)).) | -26.1 kcal/mol | 30.9 °C
26 | GGTATGGCGAAAGCCACC (((..(((....)))))) | -8.56 kcal/mol | 38.9 °C
27 | GGTATGGGAAACCATGCC ((.((((....)))).)) | -37.4 kcal/mol | 51.3 °C
28 | GGTATGGGAAACTATGCC ((.((.(....).)).)) | -23.7 kcal/mol | 30.9 °C
29 | GGTATTCGAAAGAAAACC (((.(((....))).))) | -32.8 kcal/mol | 39.3 °C
30 | GGTATTCGAAAGAAACC (((.(((....)))))) | -16.9 kcal/mol | 31.7 °C
31 | GGTATTGCGAAAGCAACC (((..(((....)))))) | -10 kcal/mol | 29.4 °C
32 | GGTATTGGAAACAACACC (((.(((....))).))) | -31.9 kcal/mol | 32.2 °C
33 | GGTCAAACGAAAGTTACC (((..(((....)))))) | -15.1 kcal/mol | 30.3 °C
34 | GGTCAACGAAAGTTTACC (((.(((....))).))) | -28.8 kcal/mol | 42.8 °C
35 | GGTCAAGGAAACTTGATC (.(((((....))))).) | -34.1 kcal/mol | 42.1 °C
36 | GGTCAAGGAAACTTGGTC (..((((....))))..) | -13.9 kcal/mol | 29.7 °C
37 | GGTCACCGAAAGGTACC (((.(((....)))))) | -19.7 kcal/mol | 47.1 °C
38 | GGTCACGAAAGTGAAACC ((((((....)))..))) | -17.9 kcal/mol | 41.4 °C
39 | GGTCACGAAAGTGAACC ((((((....))).))) | -27.2 kcal/mol | 55.6 °C
40 | GGTCACGAAAGTGACACC ((((((....)))..))) | -7.64 kcal/mol | 52 °C
41 | GGTCACGAAAGTGCAACC ((((((....)))..))) | -15.9 kcal/mol | 38.6 °C
42 | GGTCACGAAAGTGCCACC ((((((....)))..))) | -12.9 kcal/mol | 44.4 °C
43 | GGTCACGGAAACGCGACC ((((.((....)).)))) | -50.2 kcal/mol | 54.4 °C
44 | GGTCACGGAAACGTGATC (.(((((....))))).) | -30.4 kcal/mol | 53 °C
45 | GGTCACTCGAAAGAGACC (((..(((....)))))) | -24.1 kcal/mol | 40.8 °C
46 | GGTCAGCGAAAGCTAACC (((.(((....))).))) | -25.6 kcal/mol | 46.7 °C

Row | Sequence | folding enthalpy [1] | Tm [2]
47 | GGTCAGGGAAACCTAACC (((.(((....))).))) | -24.6 kcal/mol | 33.6 °C
48 | GGTCCACGAAAGTGAACC (((.(((....))).))) | -34.8 kcal/mol | 51.3 °C
49 | GGTCCAGGAAACTAGACC ((((.((....)).)))) | -29.7 kcal/mol | 35.7 °C
50 | GGTCCCCGAAAGGGAACC (((.(((....))).))) | -37 kcal/mol | 53 °C
51 | GGTCCCGAAAGGGAGACC ((((((....)))..))) | -17 kcal/mol | 51.4 °C
52 | GGTCCCGAAAGGGGTACC ((((((....)))..))) | -17.2 kcal/mol | 44.9 °C
53 | GGTCCCGAAAGGGTCACC ((((((....)))..))) | -12.2 kcal/mol | 39.4 °C
54 | GGTCCCGGAAACGGGGTC (..((((....))))..) | -14.4 kcal/mol | 42.8 °C
55 | GGTCCGCGAAAGCGAACC (((.(((....))).))) | -28.1 kcal/mol | 57.5 °C
56 | GGTCCGGGAAACCGGGCC ((.((((....)))).)) | -32.5 kcal/mol | 68 °C
57 | GGTCCGGGAAACCGGGTC (..((((....))))..) | -12.7 kcal/mol | 47.6 °C
58 | GGTCCTGGAAACGGGATC (.(((.(....).))).) | -28.5 kcal/mol | 38.4 °C
59 | GGTCGAGCGAAAGCTACC (((..(((....)))))) | -11.9 kcal/mol | 33.3 °C
60 | GGTCGATCGAAAGATACC (((..(((....)))))) | -6.77 kcal/mol | 26.2 °C
61 | GGTCGCCGAAAGGCTACC (((.(((....))).))) | -21.2 kcal/mol | 54.4 °C
62 | GGTCGCGAAAGCGATACC ((((((....)))..))) | -11.3 kcal/mol | 47.7 °C
63 | GGTCGCGAAAGCGCAACC ((((((....)))..))) | -13.1 kcal/mol | 42.4 °C
64 | GGTCGCGAAAGCGTACC ((((((....))).))) | -21.2 kcal/mol | 62 °C
65 | GGTCGCGGAAACGCGGTC (..((((....))))..) | -13.2 kcal/mol | 47.4 °C
66 | GGTCGGGGAAACCCAACC (((.(((....))).))) | -27 kcal/mol | 44.9 °C
67 | GGTCGGGGAAACCCGGTC (..((((....))))..) | -14.8 kcal/mol | 45.5 °C
68 | GGTCTAGGAAACCAGACC (((((.(....).))))) | -35.1 kcal/mol | 45 °C
